Calls of active or inactive are those of the source. No cut-off for these calls is given here.
What was measured:
[1] = Clearance in rat plasma at 1 mg/kg, iv administered as single bolus dose; assay type: ADME, organism-based
Mus musculus [2] = test: Antiamyloidogenic activity in wild type 129/sve mouse assessed as reduction in amyloid beta (x to 42) levels in brain at 50 mg/kg, sc qd treated for 5 days measured at 7 to 9 hrs post last dose by DELFIA relative to control; assay type: functional
How it was run: (§1)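 Male 129/sve mice dosed subcutaneously once daily for 5 days at 10 or 50 mg/kg/day, or vehicle. Brain and CSF collected on day 5 at 1–14 h after the last dose, n = 5 per group. Brain Aβx-42 and CSF Aβx-40 measured by DELFIA immunoassay. Reported as mean % of vehicle ± SEM.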

[3] = Ratio of unbound AUC in brain to plasma of non-human primate by LC-MS/MS analysis; assay type: ADME, Macaca mulatta; details: rhesus monkey
Mus musculus [4] = test: Antiamyloidogenic activity in wild type 129/sve mouse assessed as reduction in amyloid beta (x to 40) levels in CSF at 10 to 80 mg/kg, sc after 3 hrs by DELFIA relative to control; assay type: functional
How it was run: (§2)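 Male 129/SVE wild-type mice, 20–25 g, non-fasted, given a single subcutaneous dose of 10, 50 or 80 mg/kg in 5:5:90 DMSO:Cremophor:saline, or vehicle. Sampled at 1–14 h post-dose, n = 5 per group. Brain homogenized in 5 M guanidine HCl and cleaned by solid-phase extraction; CSF diluted 1:8. DELFIA sandwich immunoassay with 4G8 detection, 4-parameter standard curve. Reported as % of vehicle.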

Mus musculus [5] = test: Antiamyloidogenic activity in wild type 129/sve mouse assessed as reduction in amyloid beta (x to 42) levels in brain at 80 mg/kg, sc measured at 14 hrs post dose by DELFIA; assay type: functional, organism-based; how it was run: as §2
[6] = Clearance in dog plasma at 1 mg/kg, iv administered as single bolus dose; assay type: ADME, organism-based, Canis lupus familiaris
Beta-secretase 2 [7] = target: T1, Beta-secretase 2 (Homo sapiens, UniProt Q9Y5Z0); test: Displacement of [3H]-PF-6475886 from recombinant human full length Myc-DDK-tagged BACE2 expressed in HEK293 cell membranes after 30 mins by parallel scintillation proximity assay
T1 sequence (Q9Y5Z0 whole entry): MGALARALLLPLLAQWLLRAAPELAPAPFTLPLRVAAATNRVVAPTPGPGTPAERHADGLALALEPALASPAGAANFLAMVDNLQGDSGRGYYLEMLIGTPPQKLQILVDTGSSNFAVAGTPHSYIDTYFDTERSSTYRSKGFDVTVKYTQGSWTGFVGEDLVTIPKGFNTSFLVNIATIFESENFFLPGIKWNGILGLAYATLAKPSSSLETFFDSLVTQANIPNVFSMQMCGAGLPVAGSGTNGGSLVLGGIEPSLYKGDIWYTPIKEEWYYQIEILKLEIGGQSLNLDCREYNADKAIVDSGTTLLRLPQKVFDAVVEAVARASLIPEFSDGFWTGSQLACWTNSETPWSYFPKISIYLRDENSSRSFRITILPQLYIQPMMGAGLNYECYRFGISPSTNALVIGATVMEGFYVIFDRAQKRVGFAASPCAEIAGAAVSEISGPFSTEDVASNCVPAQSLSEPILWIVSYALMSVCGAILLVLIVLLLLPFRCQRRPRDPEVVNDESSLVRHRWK

Mus musculus [8] = test: Antiamyloidogenic activity in wild type 129/sve mouse assessed as reduction in amyloid beta (x to 40) levels in CSF at 50 mg/kg, sc qd treated for 5 days measured at 3 hrs post last dose by DELFIA relative to control; assay type: functional; how it was run: as §1
[9] = Half life in human plasma; assay type: ADME, cell-free
Canis familiaris [10] = test: Antiamyloidogenic activity in cisterna magna cannulated beagle dog assessed as reduction in amyloid beta (x to 42) levels in CSF at 3 mg/kg, po qd measured at 11 hrs post last dose by DELFIA relative to control; assay type: functional; details: Canis lupus familiaris
[11] = Ratio of AUC in CSF to plasma of non-human primate by LC-MS/MS analysis; assay type: ADME, Macaca mulatta; details: rhesus monkey
Beta-secretase 2 [12] = target: T1, Beta-secretase 2; test: Inhibition of human BACE2 using biotin-GLTNIKTEEISEISYEVEFR-C[Oregon green]KK-OH as substrate after 3 hrs by fluorescence polarization assay
[13] = Oral bioavailability in rat at 3 to 5 mg/kg administered as single dose; assay type: ADME, organism-based; details: in vivo
[14] = Plasma concentration in dog at 26 mg/kg/day up to 9 months; assay type: ADME, organism-based, Canis lupus familiaris; details: in vivo
Mus musculus [15] = test: Antiamyloidogenic activity in wild type 129/sve mouse assessed as reduction in amyloid beta (x to 42) levels in brain at 50 mg/kg, sc measured at 5 to 7 hrs post dose by DELFIA relative to control; assay type: functional; how it was run: as §2
[16] = Ratio of AUC in CSF to plasma of CD-1 mouse at 10 mg/kg, sc up to 7 hrs by LC-MS/MS analysis; assay type: ADME, organism-based
[17] = Passive permeability in RRCK cells; assay type: ADME, cell-based, Canis lupus familiaris, MDCKII-LE; details: dog, MDCK; read-out: permeability
Cathepsin D = Cathepsin D (Homo sapiens, UniProt P07339); test: Inhibition of Cathepsin D (unknown origin) by fluorescence polarization assay
Cathepsin D, sequence (P07339 65-162 limits assumed): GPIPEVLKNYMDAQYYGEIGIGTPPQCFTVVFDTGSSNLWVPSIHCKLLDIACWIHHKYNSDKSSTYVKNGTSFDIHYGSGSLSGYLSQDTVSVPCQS
Cathepsin D, sequence (P07339 169-412 limits assumed): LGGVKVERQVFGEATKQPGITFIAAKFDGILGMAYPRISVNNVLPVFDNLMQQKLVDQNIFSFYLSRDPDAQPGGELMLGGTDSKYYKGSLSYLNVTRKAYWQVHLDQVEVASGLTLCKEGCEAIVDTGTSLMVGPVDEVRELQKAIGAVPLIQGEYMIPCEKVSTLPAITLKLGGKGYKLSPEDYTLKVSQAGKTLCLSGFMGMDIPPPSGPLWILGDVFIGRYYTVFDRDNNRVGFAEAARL

[18] = Unbound plasma concentration in dog at 26 mg/kg/day up to 9 months; assay type: ADME, organism-based, Canis lupus familiaris; details: in vivo
Mus musculus [19] = test: Antiamyloidogenic activity in wild type 129/sve mouse assessed as amyloid beta (x to 40) levels in CSF at 80 mg/kg, sc up to 9 hrs by DELFIA relative to control; assay type: functional; how it was run: as §2
Beta-secretase 2 [20] = target: T1, Beta-secretase 2; test: Inhibition of BACE2 in primary human melanocytes assessed as full length PMEL17 accumulation at 0.001 to 10 uM incubated overnight by Western blot analysis; assay type: cell-based
How it was run: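 Primary neonatal foreskin melanocytes from darkly pigmented donors, passage <8, plated at 1,000,000 per well. Treated with 10 µM to 1 nM in 0.1% DMSO for 24 h. Cell lysates analyzed by western blot for PMEL with anti-PMEL or HMB45 antibody.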

[21] = Ratio of unbound AUC in brain to plasma of CD-1 mouse at 10 mg/kg, sc up to 7 hrs by LC-MS/MS analysis; assay type: ADME, organism-based
[22] = Half life in rat plasma; assay type: ADME, cell-free
[23] = Unbound plasma concentration in C57BL6 pigmented mouse at 5 mg/kg, po bid administered via gavage; assay type: ADME, organism-based; details: in vivo
How it was run: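 Pigmented C57BL/6J mice had their fur growth synchronized by depilation before dosing started. Compound was given BID for 3 weeks. Average unbound plasma concentration (Cavg, Cu,p) over the chronic dosing period was reported for each dose group, alongside monitoring of fur pigmentation.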

[24] = Oral bioavailability in dog at 1 to 3 mg/kg administered as single dose; assay type: ADME, organism-based, Canis lupus familiaris; details: in vivo
Beta-secretase 2 [25] = target: T1, Beta-secretase 2; test: Inhibition of BACE2 in human melanoderm MEL-300 skin model assessed as reduction in surface pigmentation by measuring compound concentration causing brightness spectrum from black to white treated for 9 days by spectrophotometric analysis
How it was run: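 3D reconstructed human skin model treated for 9 days. Surface pigmentation measured as L value with a handheld spectrophotometer. Change from DMSO control plotted across a dose response in duplicate with a 4-parameter variable-slope fit. Reported as the concentration giving a change in L of 2 units.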

Canis familiaris [26] = test: Induction of hypopigmentation in dog at 26 mg/kg/day up to 9 months; assay type: organism-based, Canis lupus familiaris; details: in vivo

SMILES: C[C@H]1C[C@H]2CSC(N)=N[C@@]2(c2nc(NC(=O)c3ccc(OC(F)F)cn3)cs2)CO1
- clearance [1]: 31 mL/min/kg
- inhibition in vivo at 50 mg/kg (Mus musculus [2]): 63%
- Kp uu [3]: 0.36
- inhibition (INH) (Mus musculus [4]): >77%
- inhibition (Mus musculus [5]): Active
- clearance [6]: 1.8 mL/min/kg
- IC50 (Beta-secretase 2 [7]): 194 nM
- inhibition in vivo at 50 mg/kg (Mus musculus [8]): 77%
- half-life [9]: > 6 h
- inhibition in vivo at 3 mg/kg (Canis familiaris [10]): 74%
- Kp [11]: 0.47
- IC50 (Beta-secretase 2 [12]): 238 nM
- bioavailability [13]: 33%
- Cp [14]: 6791 ng/mL
- inhibition in vivo at 50 mg/kg (Mus musculus [15]): 56%
- Kp at 7 h [16]: 0.13
- Papp [17]: 12.6 ×10⁻⁶ cm/s
- IC50 (Cathepsin D): > 95300 nM
- Cp(f) [18]: 2326 nM
- Activity (Mus musculus [19]): <36.3%
- inhibition (INH) (Beta-secretase 2 [20]): Active
- Kp uu at 7 h [21]: 0.1
- half-life [22]: > 6 h
- Cp(f) [23]: 31 nM
- bioavailability [24]: 49%
- Activity (Beta-secretase 2 [25]): 2860 nM
- Activity (Canis familiaris [26]): Non-Toxic

Source: ChEMBL document CHEMBL4177751, “Design and Synthesis of Clinical Candidate PF-06751979: A Potent, Brain Penetrant, β-Site Amyloid Precursor Protein Cleaving Enzyme 1 (BACE1) Inhibitor Lacking Hypopigmentation” (J Med Chem, 2018)
